For 22 compounds, selectivity ratio, CC50 and EC50 results are on record in ChEMBL document CHEMBL2346495, “Evaluation of HIV-1 inhibition by stereoisomers and analogues of the sesquiterpenoid hydroquinone peyssonol A” (Bioorg Med Chem Lett, 2013).

SMILES strings stand for the structures. Some results are limits rather than exact numbers.

The nature of data set [1]: Therapeutic index, ratio of CC50 for human MT2 cells to EC50 for recombinant HIV1 expressing Rep-Rluc Sac II. Type of data set: cell-based. Conditions: read-out: Ratio CC50/EC50. An outline of the steps:
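Therapeutic index computed as CC50 (XTT viability of uninfected MT-2 cells, serial dilutions) over EC50 (luciferase output after 5-day infection of MT-2 cells with HIV-1 NL-Rluc in the presence of compounds). Each input is averaged from two to four experiments.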

The nature of data set [2]: Cytotoxicity against human MT2 cells by XTT assay. Format: cell-based. An outline of the steps:
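Uninfected MT-2 cells, run in parallel with the antiviral screen, exposed to serially diluted compounds; viability read by XTT assay. CC50 averaged from two to four experiments.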
(Tetrazolium assays rely on reduction of a dye to a coloured formazan, in cell work by metabolically active cells.)

Data set [3] concerns Human immunodeficiency virus 1. The experiment in a line: Antiviral activity against recombinant HIV1 expressing Rep-Rluc Sac II infected in human MT2 cells after 5 days by luciferase reporter gene assay. Format: functional, organism-based. Conditions: Human immunodeficiency virus 1, MT2, 120 h. An outline of the steps:
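MT-2 human lymphocytes infected with recombinant HIV-1 NL-Rluc (Rep-Rluc Sac II) in the presence of compounds; 5-day incubation, then cells processed and virus growth quantified by expressed luciferase. EC50 values averaged from two to four experiments.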

The term CC50 denotes the concentration giving 50% cytotoxicity. Read a high CC50 as lower toxicity to the cells. As a reminder, the EC50 is the concentration needed to bring the measured effect to its halfway point. Regarding `O=Cc1cc(O)c(CC2CCCCC2)cc1O`, the selectivity ratio in data set [1] is greater than 25. The compound also registered a half-maximal cytotoxic concentration (CC50) in data set [2] greater than 100 µM. Moreover, the concentration giving a half-maximal response (EC50) in data set [3] came to 4 µM.

As for `CC1=CC[C@H]2C(C)(C)[C@@H](Br)CC[C@]2(C)[C@@H]1Cc1cc(O)c(C=O)cc1O`, the selectivity ratio in data set [1] is 4. In addition, in data set [2], the CC50 is 4 µM. For the same compound, the EC50 in data set [3] worked out at 0.9 µM.

With `CC1=C(Cc2cc(O)c(C=O)cc2O)[C@@]2(C)CC[C@H](Br)C(C)(C)[C@@H]2CC1`, the selectivity ratio in data set [1] was determined as 5. The compound also displayed a CC50 in data set [2] of 4 µM. In addition, the EC50 in data set [3] came out at 0.8 µM.

Turning to `CC1(C)[C@@H](Br)CC[C@@]2(C)[C@H]1CC[C@@](C)(O)[C@H]2CO`, the selectivity ratio in data set [1] was determined as 44. Besides, the half-maximal cytotoxic concentration (CC50) in data set [2] is 90 µM. In data set [3], the EC50 amounted to 2 µM.

As to `CC1(C)CCC[C@@]2(C)[C@H]1CC[C@@]1(C)OC(=O)OC[C@@H]21`, in data set [1], the selectivity ratio stood at 17. In data set [2], this compound came in with a CC50 of 30 µM. For the same compound, the EC50 in data set [3] amounted to 2 µM.

For the compound `CC1(C)[C@@H](Cl)CC[C@@]2(C)[C@H]1CC[C@@]1(C)OC(=O)OC[C@@H]21`, the selectivity ratio in data set [1] amounted to 4. Further, in data set [2], the CC50 amounted to 40 µM. Also, in data set [3], the half-maximal effective concentration (EC50) is 10 µM.

With `CC1(C)[C@@H](I)CC[C@@]2(C)[C@H]1CC[C@@]1(C)OC(=O)OC[C@@H]21`, the selectivity ratio in data set [1] is 6. Moreover, the CC50 in data set [2] turned out to be 30 µM. Further, the EC50 in data set [3] amounted to 5 µM.

With `Cc1cc(O)c(C=O)cc1O`, the selectivity ratio in data set [1] was 3. Half-maximal cytotoxicity in data set [2] (CC50) was put at 30 µM. For the same compound, in data set [3], the EC50 stood at 10 µM.

For `CC(=O)OC[C@H]1[C@@]2(C)CC[C@H](Br)C(C)(C)[C@H]2CC[C@]1(C)O`, in data set [1], the selectivity ratio is greater than 2. Further, in data set [2], the cytotoxic concentration (CC50) was greater than 100 µM. Besides, the EC50 in data set [3] amounted to 40 µM.

Regarding `CC(=O)OC[C@@H]1[C@@]2(C)CC[C@H](Br)C(C)(C)[C@H]2CC[C@]1(C)O`, the selectivity ratio in data set [1] came to 3. Moreover, in data set [2], the CC50 stood at 70 µM. Also, the EC50 in data set [3] was 20 µM.

For `CC(=O)OC[C@@H]1[C@@]2(C)CC[C@H](Br)C(C)(C)[C@@H]2CC[C@@]1(C)O`, in data set [1], the selectivity ratio amounted to 3. The same compound displayed a CC50 in data set [2] of 40 µM. For the same compound, the EC50 in data set [3] came to 10 µM.

In the case of `CC(=O)OC[C@H]1[C@@]2(C)CC[C@H](Br)C(C)(C)[C@@H]2CC[C@@]1(C)O`, the selectivity ratio in data set [1] amounted to 8. Also, in data set [2], half-maximal cytotoxicity (CC50) was put at 90 µM. Further, the 50% effective concentration (EC50) in data set [3] turned out to be 10 µM.

On to `CC1(C)[C@H]2CC[C@]3(C)OC(=O)OC[C@H]3[C@@]2(C)CC[C@@H]1Br`, for which the selectivity ratio in data set [1] was greater than 11. In data set [2], the half-maximal cytotoxic concentration (CC50) is greater than 100 µM. Also, the EC50 in data set [3] is 9 µM.

For the compound `CC1(C)[C@H]2CC[C@]3(C)OC(=O)OC[C@@H]3[C@@]2(C)CC[C@@H]1Br`, the selectivity ratio in data set [1] was 9. Further, half-maximal cytotoxicity in data set [2] (CC50) was put at 70 µM. For the same compound, the EC50 in data set [3] worked out at 7 µM.

For `CC1(C)[C@@H](Br)CC[C@]2(C)[C@H]3COC(=O)O[C@]3(C)CC[C@@H]12`, in data set [1], the selectivity ratio is greater than 10. This compound also gave a cytotoxic concentration (CC50) in data set [2] greater than 100 µM. Also, in data set [3], the half-maximal effective concentration (EC50) came to 10 µM.

On to `CC1(C)[C@@H](Br)CC[C@@]2(C)[C@H]1CC[C@@]1(C)OC(=O)OC[C@@H]21`, for which the selectivity ratio in data set [1] is 23. This compound also yielded a 50% cytotoxic concentration (CC50) in data set [2] of 90 µM. Besides, the EC50 in data set [3] was determined as 4 µM.

Turning to `C=C1CC[C@@H]2C(C)(C)[C@@H](Br)CC[C@]2(C)[C@@H]1Cc1cc(O)c(C=O)cc1O`, the selectivity ratio in data set [1] stood at 7. Moreover, the CC50 in data set [2] was found to be 5 µM. Further, the EC50 in data set [3] worked out at 0.7 µM.

`C=C1CC[C@@H]2C(C)(C)[C@@H](Br)CC[C@]2(C)[C@H]1Cc1cc(O)c(C=O)cc1O`: in data set [1], the selectivity ratio was 8. Moreover, in data set [2], the CC50 came to 4 µM. Moreover, the EC50 in data set [3] stood at 0.5 µM.

As for `C=C1CC[C@H]2C(C)(C)[C@@H](Br)CC[C@]2(C)[C@H]1Cc1cc(O)c(C=O)cc1O`, the selectivity ratio in data set [1] was determined as 4. For the same compound, half-maximal cytotoxicity in data set [2] (CC50) was put at 2 µM. Also, in data set [3], the EC50 was 0.5 µM.

With `CC1(C)[C@@H](Br)CC[C@@]2(C)[C@H]1CC[C@@]1(C)Oc3cc(C=O)c(O)cc3C[C@@H]21`, the selectivity ratio in data set [1] came out at 5. In addition, the midpoint of cytotoxicity in data set [2], the CC50, lay at 5 µM. For the same compound, in data set [3], the concentration giving a half-maximal response (EC50) was determined as 1 µM.

Regarding `CC1=CC[C@H]2C(C)(C)[C@@H](Br)CC[C@]2(C)[C@@H]1Cc1cc(O)c(CC(=O)O)cc1O` [PEYSSONOIC ACID A], the selectivity ratio in data set [1] was greater than 2. The compound further had a CC50 in data set [2] greater than 100 µM. Further, the EC50 in data set [3] is 50 µM.

Regarding `C=C1CC[C@H]2C(C)(C)[C@@H](Br)CC[C@]2(C)[C@@H]1Cc1cc(O)c(C=O)cc1O` [PEYSSONOL A], the selectivity ratio in data set [1] is 4. Besides, the midpoint of cytotoxicity in data set [2], the CC50, lay at 4 µM. Besides, the EC50 in data set [3] came to 1 µM.
